Source: PubChem BioAssay
Sampled rows, rich in hits. Any-hit rate of the full collection: about 1.2%.
IDE act – human IDE activators in live cells, primary screen, fluorescence polarization, HEK cells, FAbeta-B substrate; Insulin-degrading enzyme (Homo sapiens), P14735; FAbeta-B cleavage; 0% vehicle, 100% cell-free pure enzyme wells; activation, % at 5.96 µM; 340,000 compounds, 0.073% hits;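 active means activation above the mean of all tested compounds plus 3 SD, set per screening campaign, cut at about 17% in these data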
IDE inh – human IDE inhibitors in live cells, primary screen, fluorescence polarization, HEK cells, FAbetaB substrate; inhibition, % at 5.59 µM; 320,000 compounds, 0.41% hits; FAbetaB cleavage; AID 434962, 2010; Insulin-degrading enzyme (Homo sapiens), P14735;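 active means percent inhibition above the average of all tested compounds plus 3 SD, set per screening campaign, cut at about 16% in these data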;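 further: IDE supplied by intact live HEK cells; FP after avidin binding of uncleaved biotin substrate so inhibition keeps polarization high; 0% = DMSO wells and 100% = 60 µM reference IDE inhibitor Ii1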
procasp3 activ – activators of human procaspase-3 D3A mutant, primary screen, biochemical, absorbance, PC-3 D3A mutant, single concentration. Caspase-3 (Homo sapiens), P42574. recombinant procaspase-3 D3A, Ac-DEVD-pNA absorbance 405 nm. activation, % at 8.5 µM. 330,000 compounds, 0.11% hits;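 active means activation above the mean of all tested compounds plus 3 SD, cut at about 21% in these data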;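 further: 0% = DMSO alone and 100% = DMSO wells spiked with extra 5 µM PC-3 D3A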
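Assay system: Procaspase-3 D3A mutant, all three cleavage aspartates alanine. Buffer or medium: Zinc-free HEPES saline buffer with Triton X-100. Times: 1 h compound preincubation, 2 h substrate hydrolysis at 25 °C. Measured by: 405 nm absorbance of p-nitroaniline, reads at 0 and 120 min. Read-out basis: percent activation relative to control range. Replicates: singlicate.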
procasp7 counter – procaspase-7 activators, primary screen, counter-screen for procaspase-3 activator project, biochemical, absorbance, HTS, human; recombinant procaspase-7, Ac-DEVD-pNA absorbance 405 nm; D23A/D198A/D206A triple mutant, cannot self-cleave; scale: DMSO 0, 5 µM enzyme 100; activation, % at 8.5 µM; 330,000 compounds, 0.093% hits; AID 463210, 2010;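 active means percent activation above the screen-wide mean plus 3 SD, cut at about 25% in these data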
Target sequence (P55210 whole entry D23A/D198A/D206A): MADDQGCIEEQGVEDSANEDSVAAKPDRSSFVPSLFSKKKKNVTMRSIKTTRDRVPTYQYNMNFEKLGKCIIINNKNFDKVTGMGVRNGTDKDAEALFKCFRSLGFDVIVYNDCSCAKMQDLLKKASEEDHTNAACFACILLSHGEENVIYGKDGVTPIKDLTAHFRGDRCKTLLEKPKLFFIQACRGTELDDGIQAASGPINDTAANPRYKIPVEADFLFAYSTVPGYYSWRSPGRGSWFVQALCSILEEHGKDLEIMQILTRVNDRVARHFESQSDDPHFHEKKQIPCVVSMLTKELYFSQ
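signal = Epi-absorbance of released pNA at 405 nm, two timepoints | assay system = Uncleavable procaspase-7 mutant enzyme | reagent = Ac-DEVD-pNA substrate, 400 µM as added | times = 1 h enzyme–compound preincubation and 2 h substrate reaction, both 25 °C | benchmarks = low DMSO alone, high DMSO plus 5 µM PC-7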
TPT1 inhibitor – Candida albicans TPT1 enzyme inhibitors, primary screen, biochemical, fluorescence polarization; tRNA 2'-phosphotransferase TPT1 (Candida albicans SC5314); recombinant caTPT1, FP RNA substrate dephosphorylation; inhibition, % at 5 µM; 300,000 compounds, 0.81% hits;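 active means inhibition above the mean of all tested compounds plus 3 SD, set per screening campaign, cut at about 24% in these data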;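 further: plate controls were DMSO alone for no effect and ferristatin control at 100 nM for full effect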
caTPT1 confirm – Candida albicans TPT1 inhibitors, confirmation, biochemical, fluorescence polarization, triplicate; inhibition, % at 5 µM; recombinant caTPT1, RNase T1 coupled; 2,400 compounds, 74% hits; shares compounds with TPT1 inhibitor;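 active means inhibition above the primary screen limit, the mean inhibition of all tested compounds plus 3 SD, cut at about 25% in these data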
RNase T1 inh – RNase T1 inhibitors, counter-screen for TPT1 inhibitor project, biochemical, fluorescence polarization; inhibition, % at 5 µM; shares compounds with TPT1 inhibitor; RNase T1 cleavage, 1536-well; 2,400 compounds, 83% hits;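 active means inhibition above the solvent-only control well mean plus 3 SD, limit set per screening run, cut at about 23% in these data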;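 further: plate controls were DMSO wells with enzyme for no effect and wells without RNase T1 for full effect; inhibitors block cleavage so intact labeled substrate keeps polarization high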
Target sequence (P00651 whole entry, looked up): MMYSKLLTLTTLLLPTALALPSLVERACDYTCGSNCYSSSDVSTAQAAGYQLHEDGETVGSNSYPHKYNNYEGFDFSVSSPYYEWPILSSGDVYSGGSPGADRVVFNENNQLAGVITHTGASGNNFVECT
The depositor's hits bear a star; . = no result given.

SMILES	IDE act	IDE inh	procasp3 activ	procasp7 counter	TPT1 inhibitor	caTPT1 confirm	RNase T1 inh
O=C(O)CCCN1C(=O)/C(=C/C=C/c2ccco2)SC1=S	1	4	-11	-31	84*	37*	38*
CCC(C)n1c(NC(=O)c2ccccc2)c(C#N)c2nc3ccccc3nc21 (stereo not drawn)	-4	2	-10	-7	117*	80*	85*
CC1(CO)COC(c2ccccc2)=N1 (stereo not drawn)	9	-8	6	6	0	.	.
CC1CCCC(C)N1C(=O)COC(=O)COc1ccc(C#N)cc1 (stereo not drawn)	3	-3	3	12	.	.	.
Cn1c(-c2c(N)n(C3CCCC3)c3nc4ccccc4nc23)nc2ccccc21	-1	-3	-28	-47	39*	43*	51*
CC1CCCN(C(=O)CCNS(=O)(=O)c2ccc3c(c2)c(=O)n(C)c(=O)n3C)C1 (stereo not drawn)	4	-4	-3	-8	0	.	.
C#CCOCCOCCOCCNc1nc(N2CCN(C(=O)CCCCCCCCCCNC(=O)[C@H](CCCCN)n3cc(CCCC(=O)O)nn3)CC2)nc(N2CCN(C(=O)CCCCCCCCCCNC(=O)[C@H](CCCCN)n3cc(CCCC(=O)O)nn3)CC2)n1	-6	2	-1	0	1	.	.
O=C(NCc1ccco1)c1cc2nc(-c3ccc4c(c3)OCO4)cc(C(F)(F)F)n2n1	3	4	-3	-1	-1	.	.
CC(C)(C)C(=O)/C=c1\[nH]c(=O)/c(=C\c2ccc(F)cc2)s1	-2	-3	-12	-13	4	.	.
Cc1cc(/C=C2/SC(=S)N(c3cccc(Cl)c3)C2=O)c(C)n1-c1cccnc1	3	4	-3	-2	114*	88*	99*
CCn1c(C)cc(/C=C2/SC(=S)NC2=O)c1C	3	5	-7	-18	98*	105*	119*
CC1CCCCC1NC(=O)COC(=O)c1c2c(nc3ccccc13)/C(=C/c1ccco1)CC2 (stereo not drawn)	-6	1	-44	-33	33*	29*	41*
CC(C)(C#N)NC(=O)C1CCCN1S(=O)(=O)c1ccc2ccccc2c1 (stereo not drawn)	-4	-5	1	3	2	.	.
COc1ccc(-n2c(O)c(/C=N/NS(=O)(=O)c3cc(C)ccc3C)c3ccccc3c2=O)cc1OC	-38	9	-3	-2	109*	94*	98*
O=C(CSC1=NNC(c2ccccn2)S1)Nc1cccc(Cl)c1 (stereo not drawn)	.	4	-17	-28	-1	.	.
N#C/C(=C\C=C\c1ccccc1)c1nc(-c2ccc3c(c2)OCO3)cs1	1	0	-12	-12	37*	36*	47*
N#Cc1ccc(-c2ccccc2)nc1SCC(=O)c1cccc(Cl)c1	4	1	-7	3	45*	27*	36*
Cc1ccc(S(=O)(=O)N(C)C)cc1NC(=O)C(C)OC(=O)/C=C/c1cccs1 (stereo not drawn)	8	5	4	6	4	.	.
CCOc1cc(/C=C2/C(=O)NN(c3cccc(Cl)c3)C2=O)ccc1O	3	1	1	-21	43*	66*	84*
O=C(c1ccc(-c2ccc([N+](=O)[O-])cc2)o1)N1CCCC(C(F)(F)F)C1 (stereo not drawn)	-1	1	-7	-7	25*	13	19
COc1cc(OC)c(OC)cc1/C=C/c1cc(C(F)(F)F)[nH]c(=O)n1	-1	-1	10	3	73*	72*	81*
Cc1ccc(Nc2ccc(C(=O)O)cc2N)cc1	.	0	-1	5	2	.	.
S=c1[nH]nc(-c2cc3c(s2)-c2ccccc2CC3)o1	0	2	3	8	3	.	.
O=[N+]([O-])c1ccc(Cl)c(-c2ccc(/C=N/n3cnnc3)o2)c1	5	2	1	0	-1	.	.
COc1ccc(N=Nc2nc(-c3ccccc3)c(-c3ccccc3)[nH]2)cc1	-4	-5	14	9	31*	43*	56*
SMILES	IDE act	IDE inh	procasp3 activ	procasp7 counter	TPT1 inhibitor	caTPT1 confirm	RNase T1 inh
O=C1NC(=Nc2ccccc2)S/C1=C\C=C\c1ccco1	2	-3	-18	-13	24*	23	34*
COCCCN1CN(S(=O)(=O)c2ccc(C)cc2C)c2nc3ccccc3nc21	4	0	7	9	-1	.	.
CCOC(=O)c1c(/N=C/N(C)C)sc(/C=N/Nc2ccccc2)c1-c1ccccc1Cl	-3	2	-13	-13	35*	40*	52*
CC(C)(C)C1CCc2c(C(=O)NNC(=O)CCCC(=O)O)csc2C1 (stereo not drawn)	0	5	-2	5	1	.	.
CC(=O)NC(=S)c1c(N)n(Cc2ccccc2)c(=O)n(C)c1=O	.	7	-6	-4	38*	32*	43*
CN(CC(=O)Nc1ccc(Cl)cc1)C(=O)CCc1nc2sc3c(c2c(=O)[nH]1)CCCC3	5	-2	-5	9	23	.	.
CCOC(=O)c1ccc2c(c1)nc(SCC(=O)c1cc3ccccc3o1)n2CC	1	2	1	-18	33*	15	24*
COc1ccc(CCNC(=O)COC(=O)c2ccc(F)c(S(=O)(=O)N3CCOCC3)c2)cc1	3	-3	-7	8	.	.	.
C=CCc1c(C)nc(-c2ccccc2)nc1Nc1ccccc1O	4	8	-5	-4	25*	40*	52*
Cc1cc(N2CCN(C(=O)/C=C/C(=O)O)CC2)c2ccccc2n1	2	2	-2	-5	0	.	.
COc1ccc(-n2nc(C(=O)NCC(=O)NCc3ccc(F)cc3)c3ccccc3c2=O)cc1	1	0	3	-6	-2	.	.
CCOc1ccc(C2C(C#N)=C(N)SC(N)=C2C#N)cc1OC	.	20*	-11	-9	115*	39*	56*
O=C1c2ccccc2S(=O)(=O)c2cc(N3CCC(C(=O)N4CCCCC4)CC3)ccc21	.	15	-5	-21	58*	78*	88*
CCOC(=O)c1sc(N)c(C#N)c1COC(=O)CNC(=O)c1ccccc1	-3	7	12	2	79*	92*	100*
CC(C)(C)NC(=O)C1N(c2cccnc2)C(=O)C2C(C(=O)Nc3ccccc3F)C3(C)C=CC21O3 (stereo not drawn)	1	4	-13	-6	73*	7	10
